# Compounds with a hit are over-represented: about 4% of the library has one in this group of screens.
# Granule exo inh: blocks lytic granule exocytosis. 360,000 compounds, 0.66% hits. TALL-104 LAMP-1 surface exposure, flow cytometry; cells stimulated with thapsigargin and PMA. inhibition, % at 10 µM. AID 651702;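 active = inhibition above about 55%, limit read from the data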
# CHOP UPR activ: activators of apoptotic arm of unfolded protein response (CHOP); CHO-CHOP luciferase reporter, UPR activation, luminescence; percent of tunicamycin response over DMSO baseline; activation, % at 10 µM; 330,000 compounds, 0.34% hits; AID 449763;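 active = at 10 µM dose, activation of 40% or more, normalized to positive control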;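 note: 100% = tunicamycin at 10 µg/mL and 0% = DMSO alone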
#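 Assay system: CHO-CHOP cells, stable luciferase reporter of PERK-eIF2a-CHOP signalling / Buffer or medium: F12 plus 10% serum / Compound dosing: one dose, 10 µM in 0.5% DMSO / Times: 6 h compound treatment, 37 °C / Technique: luciferase luminescence / Read-out: % reporter activation, DMSO baseline versus tunicamycin full activation / Benchmarks: tunicamycin and DMSO controls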
# Mdm2 MdmX PPI: human Mdm2/MdmX binding inhibition. 330,000 compounds, 3% hits. O15151+Q00987. inhibition, % at 8 µM. SaOS-2 split-luciferase Mdm2/MdmX complementation, luminescence. AID 485346;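 active = inhibition of at least 50% at 8 µM in the primary screen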
# Target sequence (O15151 whole entry, looked up): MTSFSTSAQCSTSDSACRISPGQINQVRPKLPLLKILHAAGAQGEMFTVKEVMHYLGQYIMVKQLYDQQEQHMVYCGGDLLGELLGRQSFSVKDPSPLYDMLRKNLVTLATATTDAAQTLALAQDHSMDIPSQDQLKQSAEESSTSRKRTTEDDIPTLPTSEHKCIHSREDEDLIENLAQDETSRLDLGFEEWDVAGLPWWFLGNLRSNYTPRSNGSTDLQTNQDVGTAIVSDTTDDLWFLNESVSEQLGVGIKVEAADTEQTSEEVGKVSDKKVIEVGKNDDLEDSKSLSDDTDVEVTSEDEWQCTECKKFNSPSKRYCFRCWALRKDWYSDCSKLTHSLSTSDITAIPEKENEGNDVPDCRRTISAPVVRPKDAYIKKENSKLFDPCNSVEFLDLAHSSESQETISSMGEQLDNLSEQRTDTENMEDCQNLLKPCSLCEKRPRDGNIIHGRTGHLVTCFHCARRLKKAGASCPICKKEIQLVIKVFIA
# Target sequence (Q00987 whole entry, looked up): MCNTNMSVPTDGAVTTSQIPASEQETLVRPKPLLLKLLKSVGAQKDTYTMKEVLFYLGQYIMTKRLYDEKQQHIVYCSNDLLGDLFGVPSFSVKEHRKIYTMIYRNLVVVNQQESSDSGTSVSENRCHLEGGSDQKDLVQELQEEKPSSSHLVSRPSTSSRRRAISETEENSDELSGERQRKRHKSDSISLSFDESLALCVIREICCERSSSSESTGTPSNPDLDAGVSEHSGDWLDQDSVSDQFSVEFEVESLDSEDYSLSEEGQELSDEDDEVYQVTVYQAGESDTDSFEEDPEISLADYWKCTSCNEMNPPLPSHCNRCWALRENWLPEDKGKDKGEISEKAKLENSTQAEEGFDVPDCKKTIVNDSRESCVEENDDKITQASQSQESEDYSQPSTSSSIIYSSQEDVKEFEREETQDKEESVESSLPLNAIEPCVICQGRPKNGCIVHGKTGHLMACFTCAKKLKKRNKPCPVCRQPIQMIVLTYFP
# ABHD5-PLIN5 inh: inhibitors of human ABHD5-perilipin-5 interaction | 360,000 compounds, 0.78% hits | inhibition, % at 4 µM | Q00G26+Q8WTS1 | Split G. princeps luciferase complementation, luminescence, 4 h;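 active = inhibition above the mean inhibition across every tested compound plus 3 SD, cut at about 22% in these data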;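 note: 0% = DMSO only wells and the 100% control is not disclosed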
# UPR XBP1 act: activators of adaptive arm of unfolded protein response (XBP1). CHO-XBP1 luciferase reporter, IRE1-XBP1 UPR activation, luminescence; percent of tunicamycin response, DMSO as zero. activation, % at 20 µM. 330,000 compounds, 0.33% hits;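 active = versus positive control, 20 µM dose yields 30% or more activation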;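 note: 100% = tunicamycin at 10 µg/mL and 0% = DMSO only wells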
#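 Material: IRE1-XBP1 luciferase reporter CHO line / Quantity: one thousand reporter cells per well / Buffer or medium: F12 with 10% serum / Compound: 20 µM single concentration, DMSO 1% / Times: 6 h treatment, 37 °C / Detection: Steady-Glo luciferase glow luminescence, 10 min after reagent addition / Benchmarks: tunicamycin high, DMSO low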
# Mdm2 MdmX conf: confirmation of human Mdm2/MdmX interaction inhibitors; AID 489028; shares compounds with Mdm2 MdmX PPI; inhibition, % at 8 µM; Mdm2-MdmX binding, luminescent assay; 10,000 compounds, 55% hits; in the data active = inhibition above about 40%
# Full FLuc ctr: inhibits full-length luciferase, flagging false Mdm2/MdmX hits; shares compounds with Mdm2 MdmX PPI; SaOS-2 full-length luciferase counterscreen, luminescence; inhibition, % at 8 µM; 6,200 compounds, 77% hits; AID 504607;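 active = mean inhibition at 8 µM reaching about 37%, which flags the compound as non-specific, limit read from the data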;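 note: p53-null SaOS-2 cells with luciferase driven by a doxycycline-inducible promoter; compound on cells about two nights before reading with doxycycline added after day one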
# * = called active by the depositor; . = no result shown.
SMILES,Granule exo inh,CHOP UPR activ,Mdm2 MdmX PPI,ABHD5-PLIN5 inh,UPR XBP1 act,Mdm2 MdmX conf,Full FLuc ctr
Cc1nn(-c2ccc([N+](=O)[O-])cc2)c2c1C(c1cccc(Br)c1)N1C(=N2)C(=O)Nc2ccccc21 (centres undefined),6,17,60*,-3,1,26,.
CN(Cc1cnc2nc(N)nc(N)c2n1)c1ccc(C(=O)N[C@@H](CCC(=O)O)C(=O)O)cc1,-5,-1,46,-6,-5,72*,30
Cc1ccc2nc(-c3ccccc3)nc(SC(C)C(=O)NCc3cccs3)c2c1 (centres undefined),.,-1,63*,.,3,-10,.
Oc1ccc(/C=N/N(c2ccccc2)c2ccccc2)c(O)c1O,5,5,4,-7,-7,.,.
N=c1c(C(=O)NCc2ccc(F)cc2)cc2c(=O)n3ccccc3nc2n1Cc1ccco1,13,2,100*,20,20,61*,16
N#C/C(=C(/O)COC(=O)CSc1ccc2ccccc2c1)c1nc2ccccc2[nH]1,-3,-1,51*,6,1,1,.
O=C(c1c[nH]c2ccccc12)C(Cl)c1ccccc1 (centres undefined),-25,6,79*,0,-4,69*,52*
COc1ccc(NC(C)C(=O)N/N=C/c2ccccc2OCc2cccc(Br)c2)cc1 (centres undefined),11,0,34,6,-2,.,.
Cc1cccc(-n2ncc3c(=O)[nH]c(SCC(=O)NCCC4=CCCCC4)nc32)c1,-11,1,90*,1,3,5,.
O=S(=O)(c1ccc(Cl)cc1)N1CCN(Cc2ccc(O)c3ncccc23)CC1,3,-1,77*,3,6,67*,25
O=C(CN1C(=O)S/C(=C/c2ccncc2)C1=O)Nc1ccccc1,0,-1,33,11,-6,.,.
N#CC1=C(N)Oc2cc(O)ccc2C1c1cccnc1 (centres undefined),2,1,2,-3,-1,.,.
O=C(OCc1ccccc1)/C(=C/c1cccc(Br)c1)NC(=O)c1ccco1,3,1,9,-8,-3,.,.
O=C(Nc1cc(Cl)ccc1-n1cncn1)c1ccc([N+](=O)[O-])s1,15,2,58*,1,-1,33,.
Cc1cc(C(=O)NCC(=O)Nc2ccc(F)c(F)c2)c(C)o1,37,0,6,-1,-4,.,.
Cn1c(-c2ccccc2)cc2onc(-c3ccccc3)c2c1=O,1,-6,62*,3,-7,38,113*
COc1ccc(C2c3ccc4ccccc4c3Oc3ncn(Cc4ccco4)c(=N)c32)cc1OC (centres undefined),16,5,85*,13,1,54*,67*
Cc1ccc(-c2[nH][nH]c(=O)c(=O)c2N=Nc2ccccc2)cc1,-2,0,61*,-1,5,-2,.
O=C(NCc1ccccc1Cl)c1cc2c(s1)CS(=O)(=O)C2,-5,2,-7,-12,-3,.,.
O=c1oc(-c2ccc(O)c(O)c2)cc2cc(O)cc(O)c12,2,9,-61,5,11,.,.
COc1ccc(NC(=S)N2CCC(NC(=O)c3cccc(C)c3)CC2)cc1,26,0,-7,-2,-7,.,.
Cc1ccccc1OCC(=O)NC(=S)Nc1ccc(N2CCCC2)cc1,0,-2,27,-8,-2,.,.
COC(=O)c1ccc(-c2csc(NC(=O)c3ccc(S(=O)(=O)N4CCc5ccccc5C4)cc3)n2)cc1,0,18,51*,3,17,10,.
CCN(CC)CCNC(=O)c1c(C)n(-c2ccccc2)c2cc(Br)c(OC)cc12,10,0,81*,19,1,38,38*
CNC(=O)COC(=O)c1nc(-n2nc(C)cc2C)ccc1Cl,-3,1,14,-3,-2,.,.
SMILES,Granule exo inh,CHOP UPR activ,Mdm2 MdmX PPI,ABHD5-PLIN5 inh,UPR XBP1 act,Mdm2 MdmX conf,Full FLuc ctr
Cn1nnnc1Sc1ncnc2scc(-c3ccccc3Br)c12,9,-1,70*,13,1,67*,25
CC(C)c1ccc(/C=C2\SC(=S)N(CCC(=O)N3CCCCC3CCO)C2=O)cc1 (centres undefined),14,-8,62*,-7,-10,50*,30
CCc1nonc1NC(=O)c1oc2ccc(F)cc2c1C,6,5,-18,-8,1,.,.
CCOC(=O)c1sc(=S)n(C)c1NC(=O)c1ccc(C(C)(C)C)cc1,23,-2,61*,-4,-2,31,.
CC(C)(C)OC(=O)N1Cc2ccccc2C[C@H]1C(=O)NCC(=O)Nc1ccc2c(c1)OCCO2,-5,-7,64*,-8,-8,66*,67*
COC(=O)c1nc[nH]c1[N+](=O)[O-],-1,.,.,-6,.,.,.
CN(Cc1ccccc1)Cc1cc(=O)oc2ccccc12,-3,.,.,-4,.,.,.
Cc1nc(NCc2cccnc2)c2c3c(sc2n1)CC(C)CC3 (centres undefined),0,1,-17,0,5,.,.
C/C(=N\Nc1ccc(S(N)(=O)=O)cc1[N+](=O)[O-])c1cccnc1,-1,4,58*,7,1,1,.
Oc1ccccc1N1CCN(c2ncnc3scc(-c4ccccc4)c23)CC1,13,1,59*,4,3,30,.
CCOC(=O)/C=C1\CN(CCC(C)C)S(=O)(=O)c2ccccc21,-1,0,-4,5,1,.,.
COC(=O)c1nn(-c2ccc3c(c2)CCN3C(C)=O)cc1O,-5,-10,51*,0,-5,68*,31
CC(NC(=O)Nc1ncccn1)(C(F)(F)F)C(F)(F)F,-1,1,1,-2,-1,.,.
O=C(Nc1ccc(Cl)c(S(=O)(=O)N2CCOCC2)c1)c1n[nH]c(=O)c2ccccc12,1,6,60*,8,2,-13,.
CCc1cc2c(=O)c(-c3cnn(-c4ccccc4)c3)c(C)oc2cc1OCC(=O)Nc1ccc(F)c(F)c1,1,12,62*,-2,-1,74*,87*
CC1(C)Cc2ccccc2C2=NNC(=O)C2=N1,0,6,86*,-18,4,65*,29
COc1cc(OC)c(C(=O)/C=C/c2ccc(OCc3ccccc3)c(OC)c2)c(OC)c1,6,2,60*,13,-5,22,.
O=C1NCCN(Cc2c(F)cccc2Cl)C1CC(=O)N1CCCCO1 (centres undefined),-8,-1,0,9,0,.,.
COc1ccc(-c2cc(C(=O)Nc3ccc(Cl)cc3Cl)c3ccccc3n2)cc1OC,1,4,-20,-7,-3,.,.
Cc1cc(O)c(C=Nc2cccc(Cl)c2)c(=O)o1,2,7,-7,-1,5,.,.

# Screening results from PubChem BioAssay.
